Measurements from ChEMBL document CHEMBL3259614, “Design, synthesis, and structure-activity relationship studies of novel fused heterocycles-linked triazoles with good activity and water solubility” (J Med Chem, 2014).
≈ marks a conversion by molar mass, not a printed value.

Assays:
Candida albicans [1] = experiment: Antimicrobial activity against Candida albicans Y0109 after 24 hrs by serial dilution method; assay type: functional; details: Y0109, 24 h
Procedure, shortened: (§1)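 Broth serial dilution MIC in 96-well plates following NCCLS/CLSI methods. Compounds were dissolved in DMSO and serially diluted in growth medium, with incubation at 35 °C. […] C. parapsilosis 22019 served as the quality-control strain in each assay.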

Cryptococcus neoformans = experiment: Antimicrobial activity against Cryptococcus neoformans 32609 after 72 hrs by serial dilution method; assay type: functional; details: Cryptococcus neoformans, 32609, 72 h; procedure, shortened: as §1
Nakaseomyces glabratus = experiment: Antimicrobial activity against Candida glabrata 537 after 24 hrs by serial dilution method; assay type: functional; details: Nakaseomyces glabratus, 537, 24 h; procedure, shortened: as §1
Aspergillus fumigatus = experiment: Antimicrobial activity against Aspergillus fumigatus 7544 after 48 hrs by serial dilution method; assay type: functional; details: Aspergillus fumigatus, 7544, 48 h; procedure, shortened: as §1
Candida parapsilosis = experiment: Antimicrobial activity against Candida parapsilosis 22019 after 24 hrs by serial dilution method; assay type: functional; details: Lodderomyces parapsilosis, 22019, 24 h; procedure, shortened: as §1
Candida albicans [2] = experiment: Antimicrobial activity against Candida albicans SC5314 after 24 hrs by serial dilution method; assay type: functional; details: SC5314, 24 h; procedure, shortened: as §1
[3] = Aqueous solubility of the compound in phosphate buffer at pH 7.4; assay type: physicochemical
Procedure, shortened: (§2)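 Excess solid was stirred for 3 h in pH 1.2 hydrochloric acid or pH 7.4 phosphate buffer, then filtered through 0.45 μm. Absorbance at the UV maximum was compared with a methanol standard, C′ = A′C/A, with values reported in mg/mL. Determined at 30 °C; mean ± SD, n = 3.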

[4] = Aqueous solubility of the compound in hydrochloric acid solution at pH 1.2; assay type: physicochemical; procedure, shortened: as §2
Candida albicans [5] = experiment: Antimicrobial activity against fluconazole-resistant Candida albicans J18 after 24 hrs by serial dilution method; assay type: functional; details: J18, 24 h
Procedure, shortened: (§3)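 Broth serial-dilution MIC in 96-well plates following NCCLS guidance. Compounds were dissolved in DMSO and serially diluted in growth medium. Clinical isolates came from a hospital collection. […] C. parapsilosis ATCC 22019 served as the quality-control strain in each assay.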

Candida albicans [6] = experiment: Antimicrobial activity against fluconazole-resistant Candida albicans 100 after 24 hrs by serial dilution method; assay type: functional; details: Candida albicans, 100, 24 h; procedure, shortened: as §3
Candida albicans [7] = experiment: Antimicrobial activity against fluconazole-resistant Candida albicans J38 after 24 hrs by serial dilution method; assay type: functional; details: J38, 24 h; procedure, shortened: as §3
Candida albicans [8] = experiment: Antimicrobial activity against fluconazole-resistant Candida albicans J28 after 24 hrs by serial dilution method; assay type: functional; details: J28, 24 h; procedure, shortened: as §3
Candida albicans [9] = experiment: Antimicrobial activity against fluconazole-resistant Candida albicans 103 after 24 hrs by serial dilution method; assay type: functional; details: Candida albicans, 103, 24 h; procedure, shortened: as §3

Structure (SMILES)	MIC (Candida albicans [1])	MIC (Cryptococcus neoformans)	MIC (Nakaseomyces glabratus)	MIC (Aspergillus fumigatus)	MIC (Candida parapsilosis)	MIC (Candida albicans [2])	solubility [3]	solubility [4]	MIC (Candida albicans [5])	MIC (Candida albicans [6])	MIC (Candida albicans [7])	MIC (Candida albicans [8])	MIC (Candida albicans [9])
C[C@@H](N1CCc2sc(-c3ccncc3)cc2C1)[C@](O)(Cn1cncn1)c1ccc(F)cc1F	2 µg/mL (≈ 4.28 µM)	4 µg/mL (≈ 8.56 µM)	8 µg/mL (≈ 17.1 µM)	> 32 µg/mL	4 µg/mL (≈ 8.56 µM)	1 µg/mL (≈ 2.14 µM)							
C[C@@H](N1CCc2sc(-c3cccnc3)cc2C1)[C@](O)(Cn1cncn1)c1ccc(F)cc1F	8 µg/mL (≈ 17.1 µM)	4 µg/mL (≈ 8.56 µM)	2 µg/mL (≈ 4.28 µM)	32 µg/mL (≈ 68.4 µM)	4 µg/mL (≈ 8.56 µM)	1 µg/mL (≈ 2.14 µM)							
C[C@@H](N1CCc2cc(Br)sc2C1)[C@](O)(Cn1cncn1)c1ccc(F)cc1F	0.5 µg/mL (≈ 1.07 µM)	0.5 µg/mL (≈ 1.07 µM)	1 µg/mL (≈ 2.13 µM)	32 µg/mL (≈ 68.2 µM)	2 µg/mL (≈ 4.26 µM)	1 µg/mL (≈ 2.13 µM)							
C[C@@H](N1CCc2cc(-c3ccncc3)sc2C1)[C@](O)(Cn1cncn1)c1ccc(F)cc1F	4 µg/mL (≈ 8.56 µM)	1 µg/mL (≈ 2.14 µM)	2 µg/mL (≈ 4.28 µM)	32 µg/mL (≈ 68.4 µM)	2 µg/mL (≈ 4.28 µM)	1 µg/mL (≈ 2.14 µM)							
C[C@@H](N1CCc2cc(-c3cccnc3)sc2C1)[C@](O)(Cn1cncn1)c1ccc(F)cc1F	1 µg/mL (≈ 2.14 µM)	0.5 µg/mL (≈ 1.07 µM)	1 µg/mL (≈ 2.14 µM)	8 µg/mL (≈ 17.1 µM)	1 µg/mL (≈ 2.14 µM)	0.5 µg/mL (≈ 1.07 µM)							
C[C@@H](N1CCc2cc(-c3cncnc3)sc2C1)[C@](O)(Cn1cncn1)c1ccc(F)cc1F	0.25 µg/mL (≈ 0.534 µM)	0.5 µg/mL (≈ 1.07 µM)	1 µg/mL (≈ 2.13 µM)	16 µg/mL (≈ 34.1 µM)	0.5 µg/mL (≈ 1.07 µM)	0.5 µg/mL (≈ 1.07 µM)							
C[C@@H](N1CCc2cc(-c3ccc(C#N)nc3)sc2C1)[C@](O)(Cn1cncn1)c1ccc(F)cc1F	4 µg/mL (≈ 8.12 µM)	4 µg/mL (≈ 8.12 µM)	4 µg/mL (≈ 8.12 µM)	32 µg/mL (≈ 65 µM)	4 µg/mL (≈ 8.12 µM)	2 µg/mL (≈ 4.06 µM)							
C[C@@H](N1CCc2nc(-c3cncnc3)sc2C1)[C@](O)(Cn1cncn1)c1ccc(F)cc1F.Cl							14800 µg/mL						
CS(=O)(=O)O.C[C@@H](N1CCc2nc(-c3cncnc3)sc2C1)[C@](O)(Cn1cncn1)c1ccc(F)cc1F							12000 µg/mL						
C[C@@H](N1CCc2nc(-c3cncnc3)sc2C1)[C@](O)(Cn1cncn1)c1ccc(F)cc1F.Cc1ccc(S(=O)(=O)O)cc1							5800 µg/mL						
C[C@@H](N1CCc2nc(-c3cncnc3)sc2C1)[C@](O)(Cn1cncn1)c1ccc(F)cc1F.O=S(=O)(O)O							108000 µg/mL						
Br.C[C@@H](N1CCc2nc(-c3cncnc3)sc2C1)[C@](O)(Cn1cncn1)c1ccc(F)cc1F							12100 µg/mL						
C[C@@H](N1CCc2nc(-c3cncnc3)sc2C1)[C@](O)(Cn1cncn1)c1ccc(F)cc1F.O=P(O)(O)O							8330 µg/mL						
C[C@@H](n1cnc2cc(Cl)ccc2c1=O)[C@](O)(Cn1cncn1)c1ccc(F)cc1F [ALBACONAZOLE]	≤ 0.0312 µg/mL	≤ 0.0312 µg/mL	≤ 0.0312 µg/mL	0.5 µg/mL (≈ 1.16 µM)	0.0156 µg/mL (≈ 0.0361 µM)	0.0078 µg/mL (≈ 0.0181 µM)		1 µg/mL (≈ 2.32 µM)	> 16 µg/mL	8 µg/mL (≈ 18.5 µM)	≤ 0.0312 µg/mL	≤ 0.0312 µg/mL	4 µg/mL (≈ 9.26 µM)
C[C@@H]1[C@H](O)[C@@H](C)/C=C/C=C/C=C/C=C/C=C/C=C/C=C/[C@H](O[C@@H]2O[C@H](C)[C@@H](O)[C@H](N)[C@@H]2O)C[C@@H]2O[C@](O)(C[C@@H](O)C[C@@H](O)[C@H](O)CC[C@@H](O)C[C@@H](O)CC(=O)O[C@H]1C)C[C@H](O)[C@H]2C(=O)O [AMPHOTERICIN B]	1 µg/mL (≈ 1.08 µM)	1 µg/mL (≈ 1.08 µM)	0.5 µg/mL (≈ 0.541 µM)	4 µg/mL (≈ 4.33 µM)	0.5 µg/mL (≈ 0.541 µM)	1 µg/mL (≈ 1.08 µM)							
C[C@@H](c1nc(-c2ccc(C#N)cc2)cs1)[C@](O)(Cn1cncn1)c1ccc(F)cc1F [RAVUCONAZOLE]	0.0625 µg/mL (≈ 0.143 µM)	≤ 0.0625 µg/mL	≤ 0.125 µg/mL	1 µg/mL (≈ 2.29 µM)	0.125 µg/mL (≈ 0.286 µM)	0.0625 µg/mL (≈ 0.143 µM)		3 µg/mL (≈ 6.86 µM)					
C[C@@H](c1ncncc1F)[C@](O)(Cn1cncn1)c1ccc(F)cc1F [VORICONAZOLE]	0.0625 µg/mL (≈ 0.179 µM)	0.0625 µg/mL (≈ 0.179 µM)	≤ 0.125 µg/mL	2 µg/mL (≈ 5.73 µM)	0.125 µg/mL (≈ 0.358 µM)	≤ 0.0625 µg/mL	682 µg/mL (≈ 1950 µM)	1260 µg/mL (≈ 3620 µM)	> 16 µg/mL	> 16 µg/mL	0.0625 µg/mL (≈ 0.179 µM)	0.0625 µg/mL (≈ 0.179 µM)	> 16 µg/mL
